Measurements: the EternaBench riboswitch data

Test system: MS2 coat protein
Experiment: apparent Kd, MS2 coat protein; higher = weaker binding; RNA-MaP array; FMN 200 µM where present
In short: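 Designs on Illumina sequencing-chip clusters, transcribed by stalled E. coli RNA polymerase, were exposed to SNAP-549-labelled MS2 coat protein in doubling steps from 0.7 or 1.5 nM up to 3 µM, without and then with constant ligand. The buffer held 100 mM Tris-HCl pH 7.5, 80 mM KCl, 4 mM MgCl2, BSA, DTT, yeast tRNA and Tween-20. Apparent Kd values are medians of filtered per-cluster binding-curve fits to green signal normalised to red-channel RNA signal and control-cluster median Fmax.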

[1] = designed as: ON switch for flavin mononucleotide, no ligand
[2] = ligand present: flavin mononucleotide, designed as: ON switch for flavin mononucleotide
[3] = designed as: OFF switch for flavin mononucleotide, no ligand
[4] = ligand present: flavin mononucleotide, designed as: OFF switch for flavin mononucleotide

Sequence: GGUGCACGCACAGGAUAUCCGGCGAAGCUCGUCGGAGAAGGGUGACAUGAGGAUCACCCAUGUACGUGCAACCCAGUUUGAGAG
- apparent Kd [1]: 85.2 nM
- apparent Kd [2]: 31.4 nM

Sequence: AACAGACGUGCUCUGAGUCCACAUGAGGAUCACCCAUGUGAGAGAAGGACCCUCGAGAGAGUUGGGUAGGAUAUCUCCGAUGGG
- apparent Kd [3]: 27 nM
- apparent Kd [4]: 80.5 nM

Sequence: CGAGUUUUUGAGAAGGCAUAAUAUAUAAUACCACAUGUUUACAUGAGGAUCACCCAUGUUUCCUAUGAGGAUAUCAGAAUAUCG
- apparent Kd [3]: 16.1 nM
- apparent Kd [4]: 14.4 nM

Sequence: GCACGGCAUGUAGGAUAUCGAGCGCCGGGCGCUCGAGAAGGACAUGAGGAUCACCCAUGUAGUCUCAGUGAGAGACUGCUGUGC
- apparent Kd [3]: 18.3 nM
- apparent Kd [4]: 36.2 nM

Sequence: ACAGUAUAUGUAGGAUAUCAUUGGCCAGGUAGGUGAGAAGGGCAUAGUACAUGAGGAUCACCCAUGUGUUGGUCCUCGCAGAAA
- apparent Kd [3]: 392 nM
- apparent Kd [4]: 233 nM

Sequence: CAUUAAUUCAUUAUAGUUAUUAUACAGGAUAUGUUACAUGAGGAUCACCCAUGUAUUCAUGGUAAACAGAAGGGUAAUACUCGU
- apparent Kd [3]: 49.3 nM
- apparent Kd [4]: 45.9 nM

Sequence: ACUAAACGAGGAUAUACUGACAGGCCUCAAACAUACAUCAAACAUGAGGAUCACCCAUGUAGAAGGCGUAAACU
- apparent Kd [3]: 34.5 nM
- apparent Kd [4]: 25.1 nM

Sequence: GGCUCGAGGGUCUCCGCGUUCACAUGAGGAUCACCCAUGUAACAGGAUAUCGGGCCAAAGGGCAGCGAGAAGGGUUACUUGGGC
- apparent Kd [3]: 6.43 nM
- apparent Kd [4]: 14.6 nM

Sequence: AAAAGGUGAGGAUAUUCGGCGCCGGGAAGGUUGGUGCGGAUGAAGAAGGCACAUGAGGAUCACCCAUGUAAUAA
- apparent Kd [3]: 63 nM
- apparent Kd [4]: 49.1 nM

Sequence: GUGGUCAGACAUGAGGAUCACCCAUGUGGAAUAAAUAAGGAUUAGGAUAUGGAAUAUAGGAUAUACCAGAAGGAAUGGUUGGUG
- apparent Kd [1]: 97.8 nM
- apparent Kd [2]: 103 nM

Sequence: AAGAAACAUGAGGAUCACCCAUGUAAUAAUAUGGGAGGAUAUACAAGGACAAUAGUCAAGGUAGAAGGCCUAAGAA
- apparent Kd [1]: 175 nM
- apparent Kd [2]: 27.5 nM

Sequence: CGCGGACAAGAGAAGGCCAGACCUCGGAACCUGAGGCACCGCUAGGCAUGGAGGAUAUCUUGACAUGAGGAUCACCCAUGUACU
- apparent Kd [1]: 665 nM
- apparent Kd [2]: 33.7 nM

Sequence: CGGCACCAAGGAUAUACAUGAGGAUCACCCAUGUUUUUUGGGCCCUAAAGAUCUACGUGUAGAAGGUGGGUCGA
- apparent Kd [3]: 58.8 nM
- apparent Kd [4]: 59.6 nM

Sequence: ACAUGAGGAUCACCCAUGUAAAGCGAGGAUAUUUCACUGCACAUGAGGUUCGCCCAUGUUCUGCGGAAGAAGGUGCAAAUAAUU
- apparent Kd [2]: 28.1 nM

Sequence: UUUUAACAUGAGGAUCACCCAUGUGAGGAUAUCGAAAUUUAUAUUUAUAUUUAUAUUACGAGAAGGCACAUUUU
- apparent Kd [3]: 84.9 nM
- apparent Kd [4]: 102 nM

Sequence: UCCGCUCGAGGAUAUACAUGAGGAUCACCCAUGUUUCCCUGUUGCUUGGCCUCAGGAUGUAGAAGGCGACGCUA
- apparent Kd [3]: 17.6 nM
- apparent Kd [4]: 19.8 nM

Sequence: AAAAAGUCAGGAUAUGCGAAGGCGUCUGAUAGACGAGGCUAGCAGAAGGGACAUGAGGAUCACCCAUGUAAAAA
- apparent Kd [3]: 31.9 nM
- apparent Kd [4]: 45.2 nM

Sequence: AAAUCUUACGAAGGAUAUACAAACAUGAGGAUCACCCAUGUGUGUUUCGUGUUACUGAAAUUCGGGUAGAAGGUCGUAGACAUA
- apparent Kd [3]: 27.7 nM
- apparent Kd [4]: 19.2 nM

Sequence: UAUAUGUCAGGAUAUUGAUUGGGAUGGAAUUUAGUUUUGGUUAAGAAGGGACAUGAGGAUCACCCAUGUUCCUC
- apparent Kd [3]: 17.1 nM
- apparent Kd [4]: 18.4 nM

Sequence: AACCGUGCGGAGGAUAUUGAUAUCCCAGUCUAUCAAGAAGGCUGCACAUGAGGAUCACCCAUGUGAUCCGUGCU
- apparent Kd [3]: 21.2 nM
- apparent Kd [4]: 116 nM

Sequence: GGUGCGUAUGUGAGGAUAUGCUGGUCCUUGGUUCAGCAGAAGGCACAUGAGGAUCACCCAUGUGGUGUCGUACC
- apparent Kd [3]: 289 nM
- apparent Kd [4]: 26.4 nM

Sequence: CCAGCCGUUCAAGGAUAUGACAUGAGGAUCACCCAUGUGAAGUCGAACAUUGAUGCACACCUUAGUCAGAAGGUGGAUGGGUCU
- apparent Kd [3]: 30.9 nM
- apparent Kd [4]: 96.5 nM

Sequence: GUAGUGCUCAUAGGAUAUCGGGAGCAACGUAGACAGGUUGCACAUGAGGAUCACCCAUGUAAAGUCGAGAAGGGUGAUCACGCC
- apparent Kd [1]: 599 nM
- apparent Kd [2]: 177 nM
